# From ChEMBL document CHEMBL5390271, “Targeting Glial Cells by Organic Anion-Transporting Polypeptide 1C1 (OATP1C1)-Utilizing l-Thyroxine-Derived Prodrugs” (J Med Chem, 2023)
# How the values were obtained:
# [1] = Drug uptake in human U-87 MG cells expressing OATPIC1 at 100 uM incubated for 30 mins in presence of flufenamic acid by HPLC analysis; type: ADME, cell-based; settings: u-87mg atcc, 0.5 h
# In short: (§1)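 U-87MG cells preincubated 10 min with diclofenac or flufenamic acid (100 μM), then co-incubated with the compound (100 μM) plus inhibitor in HBSS pH 7.4 for 30 min at 37 °C. Uptake quantified by HPLC, normalized to protein and expressed as % of control. One-way ANOVA with Dunnett's test; n = 3.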
# [2] = Drug uptake in mouse Astrocyte cells expressing OATPIC4/5/6 at 100 uM incubated for 30 mins in presence of naringin by liquid scintillation counter analysis; type: ADME, cell-based; settings: 0.5 h
# In short: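 Astrocytes preincubated 10 min with naringin (100 μM), then incubated with substrate (100 μM) plus naringin in HBSS pH 7.4 for 30 min at 37 °C. Uptake normalized to protein and expressed relative to control; one-way ANOVA with Dunnett's test.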
# [3] = Drug uptake in human U-87 MG cells expressing OATPIC1 at 100 uM incubated for 30 mins in presence of diclofenac by HPLC analysis; type: ADME, cell-based; settings: u-87mg atcc, 0.5 h; in short: as §1
# [4] = Chemical stability in Tris-HCI buffer at pH 7.4 at 100 uM and measured after 24 hrs by HPLC analysis; type: physicochemical; settings: pH 7.4, 24 h
# In short: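 Prodrug (100 μM initial, from 10 mM DMSO stock; 2% DMSO) incubated at 37 °C in 50 mM Tris–HCl pH 7.4 for 24 h. Samples taken at intervals, quenched 1:1 with ACN, analysed by HPLC-UV (230–240 nm). Pseudo-first-order t1/2 taken from the slope of log remaining prodrug vs time.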
# [5] = Prodrug conversion in human U-87 MG cells expressing OATPIC1 assessed as OATPIC1 mediated drug release at 100 uM incubated for 30 mins by HPLC analysis; type: ADME, cell-based; settings: u-87mg atcc, 0.5 h
# In short: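 U-87MG cells incubated with prodrug at 100 μM for 30 min at 37 °C in HBSS. Released parent drug in cell lysate measured by HPLC and normalized to protein, alongside uptake of the parent drug itself; n = 3–6.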
# [6] = Drug uptake in JAXC57BL/6 mouse brain at 25 micromol/kg,ip and measured after 30 mins by LC-MS/MS analysis; type: ADME, tissue-based; settings: in vivo, 0.5 h, dose 25 µmol/kg
# In short: (§2)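 Male C57BL/6J mice, seven weeks old, given an ip bolus of 25 μmol/kg. Formulation 2.5 mM in saline with 30% Macrogol 15-hydroxystearate and 3% DMSO. Pentobarbital anaesthesia, then transcardial perfusion with ice-cold saline for 1 min. Whole brain (minus cerebellum and pons) taken at 30 min, homogenized in Tris pH 7.4, ACN-precipitated with labetalol internal standard, and quantified by LC–MS/MS in nmol/g.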
# [7] = Drug uptake in human U-87 MG cells expressing OATPIC1 assessed as Vmax at 200 uM incubated for 30 mins by Michaelis-Menten analysis; type: ADME, cell-based; settings: u-87mg atcc, 0.5 h
# In short: (§3)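 U-87MG cells seeded at 1 × 10^5/well and used 1 day later. After 10 min preincubation in HBSS pH 7.4 at 37 °C, compounds added at 5–400 μM for 30 min at 37 °C. Cells washed with ice-cold HBSS, lysed in 0.1 M NaOH, acidic-ACN precipitated, analysed by HPLC against a spiked lysate standard curve, and normalized to Bradford protein. Km/Vmax fitted by Michaelis–Menten; n = 3 biological replicates.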
# [8] = Drug uptake in mouse Astrocyte cells expressing OATPIC4/5/6 assessed as Vmax at 200 uM incubated for 30 mins by Michaelis-Menten analysis; type: ADME, cell-based; settings: 0.5 h
# In short: (§4)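 Primary astrocytes from neonatal (P0–2) C57BL/6JOlaHsd pups, microglia removed at day 7, seeded at 10^4 cells/well 3 days before assay. Substrate added at 5–400 μM in HBSS pH 7.4 for 30 min at 37 °C. [3H]-estrone-3-sulfate measured by liquid scintillation and prodrugs by HPLC; normalized to protein. Km/Vmax fitted by Michaelis–Menten.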
# [9] = Prodrug conversion in JAXC57BL/6 mouse brain assessed as total amount of prodrug and ketoprofen level at 25 micromol/kg,ip and measured after 30 mins by LC-MS/MS analysis; type: ADME, tissue-based; settings: in vivo, 0.5 h, dose 25 µmol/kg; in short: as §2
# [10] = Drug uptake in mouse Astrocyte cells expressing OATPIC4/5/6 at 5 to 400 uM incubated for 30 mins by liquid scintillation counter analysis; type: ADME, cell-based; settings: 0.5 h, dose 5-400 µM; in short: as §4
# [11] = Drug uptake in mouse Astrocyte cells expressing OATPIC4/5/6 at pH 4.5 to 8.5 at 100 uM incubated for 30 mins by liquid scintillation counter analysis; type: ADME, cell-based; settings: pH 4.5, 0.5 h
# In short: (§5)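 Mouse primary astrocytes incubated with [3H]-estrone-3-sulfate for 30 min at 37 °C in HBSS at pH 4.5–8.5 (MES or HEPES buffer). At pH 7.4, uptake was also run with choline chloride in place of Na+. Read by liquid scintillation counting and normalized to protein; n = 3 biological replicates.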
# [12] = Drug uptake in mouse Astrocyte cells expressing OATPIC4/5/6 at 100 uM incubated for 30 mins in presence of Na+ ions by liquid scintillation counter analysis; type: ADME, cell-based; settings: 0.5 h; in short: as §5
# [13] = Drug uptake in mouse Astrocyte cells expressing OATPIC4/5/6 at 100 uM incubated for 30 mins in absence of Na+ ions by liquid scintillation counter analysis; type: ADME, cell-based; settings: 0.5 h; in short: as §5
# [14] = Drug uptake in human U-87 MG cells expressing OATPIC1 at 5 to 400 uM incubated for 30 mins by HPLC analysis; type: ADME, cell-based; settings: u-87mg atcc, 0.5 h, dose 5-400 µM; in short: as §3
# [15] = Drug uptake in human U-87 MG cells expressing OATPIC1 at 100 uM incubated for 30 mins in presence of Na+ ions by HPLC analysis; type: ADME, cell-based; settings: u-87mg atcc, 0.5 h
# In short: (§6)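 U-87MG cells incubated with T4 for 30 min at 37 °C in HBSS buffered with HEPES (pH 7.4, 8.5) or MES (pH 4.5–6.5). For Na+-free conditions, choline chloride replaced NaCl at pH 7.4. Lysates analysed by HPLC and normalized to protein; mean ± SD, n = 3 biological replicates.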
# [16] = Drug uptake in human U-87 MG cells expressing OATPIC1 at 100 uM incubated for 30 mins in absence of Na+ ions by HPLC analysis; type: ADME, cell-based; settings: u-87mg atcc, 0.5 h; in short: as §6
# [17] = Drug uptake in human U-87 MG cells expressing OATPIC1 at pH 4.5 to 8.5 at 100 uM incubated for 30 mins by HPLC analysis; type: ADME, cell-based; settings: u-87mg atcc, pH 4.5, 0.5 h; in short: as §6
SMILES,Drug uptake [1],Drug uptake [2],Drug uptake [3],Stability [4],Drug metabolism [5],other results
N[C@@H](Cc1cc(I)c(OC(=O)c2ccccc2O)c(I)c1)C(=O)O,Active,Not Active,Active,Stable,Metabolite_Detected,
CC(C(=O)O)c1cccc(C(=O)c2ccccc2)c1 (racemic) [KETOPROFEN],,,,,,Drug uptake [6]: 0.22 nmol/g
N[C@@H](Cc1cc(I)c(Oc2cc(I)c(OC(=O)c3ccccc3O)c(I)c2)c(I)c1)C(=O)O,Active,Not Active,Active,Stable,Metabolite_Detected,
COc1ccc2cc([C@H](C)C(=O)Oc3c(I)cc(Oc4c(I)cc(C[C@H](N)C(=O)O)cc4I)cc3I)ccc2c1,Active,Active,Not Active,Stable,Metabolite_Detected,
CC(C(=O)Oc1c(I)cc(C[C@H](N)C(=O)O)cc1I)c1cccc(C(=O)c2ccccc2)c1 (stereo not given in full),Active,Not Active,Active,Stable,Metabolite_Detected,Vmax [7]: 1.27 nmol/min/mg
COc1ccc2cc([C@H](C)C(=O)Oc3c(I)cc(C[C@H](N)C(=O)O)cc3I)ccc2c1,Active,Active,Active,Stable,Metabolite_Detected,
CC(C(=O)Oc1c(I)cc(Oc2c(I)cc(C[C@H](N)C(=O)O)cc2I)cc1I)c1cccc(C(=O)c2ccccc2)c1 (stereo not given in full),Not Active,Not Active,Not Active,Stable,Metabolite_Detected,Vmax [8]: 5.5 nmol/min/mg; Drug uptake [9]: 0.78 nmol/g
CC(C(=O)Oc1c(I)cc(Oc2c(I)cc(C[C@H](N)C(=O)O)cc2I)cc1I)c1ccc(-c2ccccc2)c(F)c1 (stereo not given in full),Not Active,Not Active,Not Active,Stable,Metabolite_Detected,
CC(C(=O)Oc1c(I)cc(C[C@H](N)C(=O)O)cc1I)c1ccc(-c2ccccc2)c(F)c1 (stereo not given in full),Not Active,Not Active,Not Active,Stable,Metabolite_Detected,
C[C@]12CC[C@@H]3c4ccc(OS(=O)(=O)O)cc4CC[C@H]3[C@@H]1CCC2=O [ESTRONE SULFURIC ACID],,Not Active,,,,Drug uptake [10]: Active; Drug uptake [11]: Active; Drug uptake [12]: Active; Drug uptake [13]: Active
N[C@@H](Cc1cc(I)c(Oc2cc(I)c(O)c(I)c2)c(I)c1)C(=O)O [LEVOTHYROXINE],Not Active,,Not Active,,,Drug uptake [14]: Active; Drug uptake [15]: Active; Drug uptake [16]: Active; Drug uptake [17]: Active
